The values that follow come from ChEMBL document CHEMBL4325842, “Design, synthesis, and biological evaluation of novel aminopyrimidinylisoindolines as AXL kinase inhibitors” (Bioorg Med Chem Lett, 2018).

The subject of one assay is A549. As to the kind of experiment: Antiproliferative activity against human A549 cells after 2 days by spectrophotometric analysis. Type of assay: functional. As to conditions: A549, 48 h.
For the next assay, the system named is U-87 MG. Kind of assay: Antiproliferative activity against human U87MG cells after 2 days by spectrophotometric analysis. Type of assay: functional, U-87MG ATCC. The note with it: 48 h.
The test system of the next assay is HeLa. As to the kind of experiment: Antiproliferative activity against human HeLa cells after 2 days by spectrophotometric analysis. Format: functional. The note with it: 48 h. The essentials:
(§1)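 Cells from ATCC were kept in RPMI 1640 with 5% FBS. They were exposed to graded concentrations in DMSO/RPMI for 48 h at 37 C under 5% CO2, then fixed with 50% trichloroacetic acid. Cellular protein was read at 540 nm at time zero and at 48 h, with and without compound. TGI (100% growth inhibition) was taken from the concentration-response curve.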

For another assay, the system named is OVCAR-3. Kind of assay: Antiproliferative activity against human OVCAR3 cells after 2 days by spectrophotometric analysis. As to conditions: OVCAR-3, 48 h. Type of assay: functional. The essentials: as §1
Another assay relates to HepG2. As to the kind of experiment: Antiproliferative activity against human HepG2 cells after 2 days by spectrophotometric analysis. Format: functional. The note with it: HepG2, 48 h.
For assay [1], the target named is T1, Tyrosine-protein kinase receptor UFO (Homo sapiens, UniProt P30530).
T1 sequence (P30530 whole entry): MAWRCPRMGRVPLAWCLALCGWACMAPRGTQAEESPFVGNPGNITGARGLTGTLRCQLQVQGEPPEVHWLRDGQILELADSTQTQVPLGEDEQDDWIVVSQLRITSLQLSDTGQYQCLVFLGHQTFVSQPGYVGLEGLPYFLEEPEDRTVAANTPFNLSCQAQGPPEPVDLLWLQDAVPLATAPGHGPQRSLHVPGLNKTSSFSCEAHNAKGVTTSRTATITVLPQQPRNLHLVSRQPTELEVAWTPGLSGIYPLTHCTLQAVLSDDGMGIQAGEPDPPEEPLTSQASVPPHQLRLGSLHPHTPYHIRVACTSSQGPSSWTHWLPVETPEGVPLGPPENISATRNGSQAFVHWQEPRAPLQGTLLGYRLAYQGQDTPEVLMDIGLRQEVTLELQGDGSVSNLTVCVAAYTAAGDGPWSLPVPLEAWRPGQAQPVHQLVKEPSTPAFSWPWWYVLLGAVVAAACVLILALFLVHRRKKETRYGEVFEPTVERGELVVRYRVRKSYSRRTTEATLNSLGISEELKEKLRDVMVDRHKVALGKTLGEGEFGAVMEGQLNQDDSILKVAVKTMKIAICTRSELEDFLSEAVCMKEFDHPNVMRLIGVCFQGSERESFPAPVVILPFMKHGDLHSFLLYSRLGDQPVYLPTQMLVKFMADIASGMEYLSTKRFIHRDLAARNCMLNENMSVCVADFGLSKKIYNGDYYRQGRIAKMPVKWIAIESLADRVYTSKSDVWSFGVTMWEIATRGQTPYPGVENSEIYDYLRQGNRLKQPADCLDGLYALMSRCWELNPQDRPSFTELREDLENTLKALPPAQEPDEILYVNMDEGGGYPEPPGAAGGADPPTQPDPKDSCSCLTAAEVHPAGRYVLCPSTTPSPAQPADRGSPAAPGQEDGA
As to the kind of experiment: Inhibition of N-terminal His-tagged recombinant human AXL (473 to end amino acids) expressed by baculovirus in Sf9 cells using axltide substrate and ATP by ADP-Glo luminescence assay.

In the case of `CN(c1cccc2c1CN(c1nc(Nc3cccc(Oc4ccccc4)c3)ncc1C(F)(F)F)C2)S(C)(=O)=O`, the GI50 was determined as 19 µM in the assay with A549; 19.5 µM in the assay with U-87 MG; 4.3 µM in the assay with HeLa; 24.9 µM with OVCAR-3; 23 µM in the assay on HepG2.

For the compound `COc1cc(Nc2ncc(C(F)(F)F)c(N3Cc4cccc(N(C)S(C)(=O)=O)c4C3)n2)cc(OC)c1`, the GI50 with A549 was 24.8 µM; in the assay with U-87 MG, more than 30 µM; with HeLa, 7 µM; in the assay on OVCAR-3, 0.63 µM; in the assay with HepG2, 1.8 µM.

In the case of `CN(c1ncccc1CNc1nc(Nc2ccc3c(c2)CC(=O)N3)ncc1C(F)(F)F)S(C)(=O)=O`, the GI50 came out at 2.1 µM in the assay with A549; 3.7 µM in the assay with U-87 MG; 1.7 µM in the assay on HeLa; 1.8 µM with OVCAR-3; 1.2 µM in the assay on HepG2.

As to `CN(c1cccc2c1CN(c1nc(Nc3ccc(N4CCOCC4)cc3)ncc1C(F)(F)F)C2)S(C)(=O)=O`, the GI50 in the assay on A549 turned out to be 2.5 µM; in the assay on U-87 MG, 6.8 µM; in the assay with HeLa, 0.79 µM; in the assay with OVCAR-3, 2.4 µM; with HepG2, 1.9 µM.

On to `COc1cc(Nc2ncc(C(F)(F)F)c(N3Cc4cccc(N(C)S(C)(=O)=O)c4C3)n2)c(OC)cc1Cl`, for which the IC50 in assay [1] was more than 20 µM. The GI50 in the assay with A549 is 7.3 µM; with U-87 MG, 6.2 µM; in the assay with HeLa, 16.5 µM; in the assay on OVCAR-3 it was more than 30 µM; in the assay with HepG2, 25.6 µM.

`CN(c1cccc2c1CN(c1nc(Nc3cccc(C(F)(F)F)c3)ncc1C(F)(F)F)C2)S(C)(=O)=O`: the GI50 with A549 was more than 30 µM; with U-87 MG, more than 30 µM; with HeLa it was 5.3 µM; in the assay with OVCAR-3 it was more than 30 µM; with HepG2 it was more than 30 µM.

Consider `Cc1cc(Cl)ccc1Nc1ncc(C(F)(F)F)c(N2Cc3cccc(N(C)S(C)(=O)=O)c3C2)n1`, for which the IC50 in assay [1] was more than 20 µM. In addition, the GI50 with A549 was 25.5 µM; with U-87 MG, 28.3 µM; in the assay with HeLa, 17.4 µM; in the assay with OVCAR-3, more than 30 µM; in the assay on HepG2, 19.6 µM.

`COc1cc(N2CCN(C(C)=O)CC2)ccc1Nc1ncc(C(F)(F)F)c(N2Cc3cccc(N(C)S(C)(=O)=O)c3C2)n1`: the GI50 in the assay on A549 was found to be 3.3 µM; in the assay with U-87 MG it was 4.7 µM; with HeLa, 1.3 µM; with OVCAR-3, 1.6 µM; in the assay with HepG2, 3.8 µM.

With `COc1ccc(C(F)(F)F)cc1Nc1ncc(C(F)(F)F)c(N2Cc3cccc(N(C)S(C)(=O)=O)c3C2)n1`, in assay [1], the IC50 is more than 20 µM. The GI50 is more than 30 µM in the assay with A549; more than 30 µM in the assay on U-87 MG; 17.2 µM in the assay with HeLa; more than 30 µM in the assay on OVCAR-3; more than 30 µM in the assay on HepG2.

As to `Cc1cc(F)ccc1Nc1ncc(C(F)(F)F)c(N2Cc3cccc(N(C)S(C)(=O)=O)c3C2)n1`, the GI50 is more than 30 µM in the assay with A549; more than 30 µM with U-87 MG; 6.5 µM in the assay with HeLa; more than 30 µM with OVCAR-3; 16.8 µM with HepG2.

Take `Cc1cc(C)cc(Nc2ncc(C(F)(F)F)c(N3Cc4cccc(N(C)S(C)(=O)=O)c4C3)n2)c1`: in assay [1], the half-maximal inhibitory concentration (IC50) was more than 20 µM. The GI50 in the assay on A549, with U-87 MG, with HeLa, with OVCAR-3 and in the assay with HepG2 was more than 30 µM each time.

With `Cc1ccc(Nc2ncc(C(F)(F)F)c(N3Cc4cccc(N(C)S(C)(=O)=O)c4C3)n2)c(C)c1`, the GI50 with A549 was 20.7 µM; in the assay with U-87 MG, more than 30 µM; with HeLa, 10.6 µM; with OVCAR-3, more than 30 µM; with HepG2, 19.1 µM.

Take `CN(c1cccc2c1CN(c1nc(Nc3ccccc3N3CCOCC3)ncc1C(F)(F)F)C2)S(C)(=O)=O`: the IC50 in assay [1] was more than 20 µM. The GI50 in the assay with A549 was more than 30 µM; in the assay with U-87 MG, more than 30 µM; in the assay with HeLa it was 23.9 µM; in the assay with OVCAR-3 it was more than 50 µM; in the assay with HepG2, more than 30 µM.

Regarding `Cc1ccc(Nc2ncc(C(F)(F)F)c(N3Cc4cccc(N(C)S(C)(=O)=O)c4C3)n2)c(Cl)c1`, in assay [1], the IC50 is more than 20 µM. Further, the GI50 in the assay on A549 is more than 30 µM; in the assay with U-87 MG, more than 30 µM; with HeLa it was 10.9 µM; in the assay with OVCAR-3, more than 30 µM; in the assay with HepG2 it was more than 30 µM.

`COc1ccc(Nc2ncc(C(F)(F)F)c(N3Cc4cccc(N(C)S(C)(=O)=O)c4C3)n2)cc1C(F)(F)F`: the IC50 in assay [1] was more than 20 µM. Moreover, the GI50 in the assay on A549 is more than 30 µM; with U-87 MG, 29.4 µM; in the assay with HeLa, 14 µM; with OVCAR-3, more than 30 µM; in the assay on HepG2, more than 30 µM.

Turning to `CN(c1cccc2c1CN(c1nc(Nc3ccc4c(c3)OCO4)ncc1C(F)(F)F)C2)S(C)(=O)=O`, the GI50 in the assay with A549 was 12.1 µM; in the assay with U-87 MG, more than 30 µM; with HeLa, 6.3 µM; with OVCAR-3 it was more than 30 µM; in the assay on HepG2 it was 9.8 µM.

Consider `CN(c1cccc2c1CN(c1nc(Nc3cc(Cl)cc(C(F)(F)F)c3)ncc1C(F)(F)F)C2)S(C)(=O)=O`, for which, in assay [1], the IC50 was more than 30 µM. Further, the GI50 with A549 was found to be 6.7 µM; in the assay with U-87 MG it was 5.5 µM; in the assay with HeLa it was 4.3 µM; with OVCAR-3, 21.5 µM; with HepG2 it was 9.9 µM.

Consider `CN(c1cccc2c1CN(c1nc(Nc3ccc(C(F)(F)F)cc3)ncc1C(F)(F)F)C2)S(C)(=O)=O`, for which the IC50 in assay [1] was more than 20 µM. Besides, the GI50 in the assay on A549, in the assay with U-87 MG, with HeLa, in the assay on OVCAR-3 and in the assay on HepG2 was more than 30 µM each time.

As for `COc1cc(Nc2ncc(C(F)(F)F)c(N3Cc4cccc(N(C)S(C)(=O)=O)c4C3)n2)cc(C(F)(F)F)c1`, the GI50 was more than 30 µM with A549; more than 30 µM with U-87 MG; 5.1 µM in the assay on HeLa; more than 30 µM in the assay with OVCAR-3; 22.1 µM with HepG2.

Take `Cc1ccc(Nc2ncc(C(F)(F)F)c(N3Cc4cccc(N(C)S(C)(=O)=O)c4C3)n2)cc1C`: the IC50 in assay [1] is more than 20 µM. In addition, the GI50 in the assay on A549, in the assay on U-87 MG, with HeLa, in the assay with OVCAR-3 and with HepG2 was more than 30 µM throughout.

For `CN(c1cccc2c1CN(c1nc(Nc3cc(C(F)(F)F)cc(C(F)(F)F)c3)ncc1C(F)(F)F)C2)S(C)(=O)=O`, the IC50 in assay [1] is more than 20 µM. The GI50 in the assay with A549 was more than 30 µM; with U-87 MG, 16.8 µM; with HeLa, 9.2 µM; in the assay with OVCAR-3, more than 30 µM; in the assay on HepG2, 10.3 µM.

Turning to `CN(c1cccc2c1CN(c1nc(Nc3ccc(Nc4ccccc4)cc3)ncc1C(F)(F)F)C2)S(C)(=O)=O`, in assay [1], the IC50 is more than 20 µM. Also, the GI50 in the assay with A549 is 6.2 µM; with U-87 MG it was 29.8 µM; with HeLa, 7.3 µM; with OVCAR-3, more than 50 µM; with HepG2, 8.6 µM.

Take `CN(c1cccc2c1CN(c1nc(Nc3ccc(Cl)c(C(F)(F)F)c3)ncc1C(F)(F)F)C2)S(C)(=O)=O`: the IC50 in assay [1] is more than 20 µM. Moreover, the GI50 in the assay on A549 was 15.2 µM; with U-87 MG, more than 30 µM; in the assay with HeLa, 11.1 µM; in the assay on OVCAR-3, more than 50 µM; with HepG2, 16 µM.
